In ChEMBL document CHEMBL4513216, “Probing the Open Global Health Chemical Diversity Library for Multistage-Active Starting Points for Next-Generation Antimalarials” (ACS Infect Dis, 2020) one finds cytotoxicity data, which are given here for 71 molecules.

The data set can be described thus: Toxicity liver stage against HepG2, at 10uM. The class given is cell-based. The arrangement: test concentration 10 uM, cell line HepG2-A16-CD81EGFP. The following applies: human, HepG2-A16-CD81EGFP cells; read-out: INHIBITION
Put shortly: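 Uninfected HepG2-A16-CD81EGFP cells, 3 × 10^3 per well, 1536-well, plated on prespotted compound at 10 μM final, parasite-free screening media added to match infected plates; puromycin 10 μM positive, DMSO 0.5% negative; run in parallel with 48 h PbLuc assay at 37 °C, 5% CO2; viability by CellTiter-Glo luminescence, normalized to controls.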

On to `CCc1nnc2n1CCN(C(=O)c1cc3ccccc3[nH]1)C2`, for which the cytotoxicity at 10 µM came out at 4.38%.

Turning to `c1cc(CN2CCC3(CCOCC3COCC3CC3)CC2)ccn1` (stereo unspecified), the cytotoxicity at 10 µM was -9.52%.

Take `CCn1cc(CN2CCCN(C(=O)C3(C#N)CCCCC3)CC2)cn1`: the cytotoxicity at 10 µM was -53.5%.

As for `CCc1nc(CN(C)C(=O)NCc2cccc(NC(C)=O)c2)cs1`, the cytotoxicity at 10 µM is -3.71%.

For `CCN(C)c1ncnc2c1CCN(C(=O)c1cccn1C)CC2`, the cytotoxicity at 10 µM was -67.8%.

For the molecule `O=C(CNCCn1cccn1)NCC1(c2ccccc2)CCOCC1`, the cytotoxicity at 10 µM is -8.27%.

As for `CN(Cc1nc2ccccc2n1C)C(=O)CCc1cscn1`, the cytotoxicity at 10 µM was -159%.

For the molecule `CCS(=O)(=O)c1ccc2oc([C@H]3CCN(Cc4ccncc4)C3)nc2c1`, the cytotoxicity at 10 µM turned out to be 23.7%.

With `CC(NC(=O)NCCCn1cccn1)c1ccc2c(c1)NC(=O)CO2` (stereo unspecified), the cytotoxicity at 10 µM is -5.07%.

With `CC(C)Nc1nc(N2CCCC2)nc2c1CN(C)CC2`, the cytotoxicity at 10 µM is -0.376%.

Regarding `Cc1oc(-c2ccsc2)nc1CNC(C)Cn1cccn1` (stereo unspecified), the cytotoxicity at 10 µM was -9.81%.

In the case of `CN(C)CCn1nc(C2CCN(S(=O)(=O)N(C)C)C2)c2cccnc21` (stereo unspecified), the cytotoxicity at 10 µM was -2.15%.

In the case of `CNC1CCC2(CC1)CNC(=O)c1cc(C)ccc1O2` (stereo unspecified), the cytotoxicity at 10 µM was -9.28%.

`Cn1cc(C2CCCN2C(=O)CCCc2nc3ccccc3[nH]2)cn1` (stereo unspecified): the cytotoxicity at 10 µM was 2.35%.

Take `CCOc1nnc(CN(CC)CC(=O)NC(C)(C)C)s1`: the cytotoxicity at 10 µM was -13.7%.

For `COc1ccccc1CC(=O)N1CCC(NCc2cccnc2)CC1`, the cytotoxicity at 10 µM is -5.7%.

For `CC(=O)N1CCCN(c2cc(C3CN(C)CCO3)nc(C)n2)CC1` (stereo unspecified), the cytotoxicity at 10 µM is 7.47%.

`CCc1nc2n(n1)CC(NCc1cc(OC)c3c(c1)OCO3)CC2` (stereo unspecified): the cytotoxicity at 10 µM amounted to 4.23%.

`CC(C)N(C)Cc1ncn2c1CN(C(=O)C1CCCO1)CCC2` (stereo unspecified): the cytotoxicity at 10 µM is -103%.

Regarding `O=C(NCC(F)(F)F)c1ccc(-c2ccco2)[nH]c1=O`, the cytotoxicity at 10 µM is -21.6%.

On to `O=C(NCCn1nc(-n2cncn2)ccc1=O)c1ccc(F)cc1F`, for which the cytotoxicity at 10 µM was -8.78%.

In the case of `CCCOc1ccc2c(c1)OCC(C(=O)NC(C)Cn1cccn1)=C2` (stereo unspecified), the cytotoxicity at 10 µM was 4.46%.

As to `O=C1CCCN1Cc1nnc2n1CCN(Cc1ccoc1)CC2`, the cytotoxicity at 10 µM amounted to 2.72%.

Regarding `O=C(Cc1ccc2c(c1)OCCO2)NCc1ccc(-n2cncn2)nc1`, the cytotoxicity at 10 µM is -20.5%.

Regarding `CN(Cc1nncn1-c1cccc(C(F)(F)F)c1)S(C)(=O)=O`, the cytotoxicity at 10 µM stood at 3.01%.

On to `O=C(NCc1ccccc1)N1CCC(Oc2ncccc2Cl)CC1`, for which the cytotoxicity at 10 µM was determined as 17%.

As for `CCC(C(=O)NCc1ccncc1)N(c1cccc(Cl)c1)S(C)(=O)=O` (stereo unspecified), the cytotoxicity at 10 µM is -4.31%.

Consider `O=C(NC1CC1)c1cnc2n1CCCC2`, for which the cytotoxicity at 10 µM is -6.81%.

As for `O=C(c1cc[nH]n1)N1CCC(c2nccn2Cc2ccncc2)CC1`, the cytotoxicity at 10 µM turned out to be 0.216%.

For the molecule `COc1ccc(C(=O)N2CCCC2c2ccco2)cc1OC` (stereo unspecified), the cytotoxicity at 10 µM was found to be 1.03%.

For `CC(C)c1nc(N2CC(N3CCCCC3C)C2)c2cnn(C)c2n1` (stereo unspecified), the cytotoxicity at 10 µM was -15.5%.

Consider `O=C(NCCc1c[nH]cn1)c1ccccc1C1CCNC1` (stereo unspecified), for which the cytotoxicity at 10 µM is 12.8%.

As to `CCCNC(=O)c1nn(CC)cc1NC(=O)c1cn(C)nc1C`, the cytotoxicity at 10 µM is -5.63%.

As to `CS(=O)(=O)N1CCN2C(=O)N(C3CCOCC3)C[C@H]2C1`, the cytotoxicity at 10 µM is 5.76%.

Take `CN(Cc1nc(-c2ccccc2)no1)C(=O)CNS(C)(=O)=O`: the cytotoxicity at 10 µM turned out to be 0.0773%.

In the case of `Cc1nc(CN2CCCCC2Cn2cncn2)nc2ccccc12` (stereo unspecified), the cytotoxicity at 10 µM was -3.46%.

`O=C(CNCC1(O)CCCN(Cc2cccc(F)c2F)C1=O)NC1CC1` (stereo unspecified): the cytotoxicity at 10 µM was -4.02%.

`CCc1nnc(SCC(=O)Nc2cc(C(C)(C)C)nn2C)[nH]1`: the cytotoxicity at 10 µM was determined as 7.28%.

As for `O=C1CC(c2ccc(C(=O)O)cc2)c2ncn(-c3ccccc3)c2N1` (stereo unspecified), the cytotoxicity at 10 µM was -1.04%.

On to `C=C(C)Cn1nnc(C2(NC(=O)c3ccccc3)CCCC2)n1`, for which the cytotoxicity at 10 µM amounted to 7.09%.

As to `O=C(NS(=O)(=O)c1cnn(-c2ccccc2F)c1)c1ccoc1`, the cytotoxicity at 10 µM was -5.2%.

For the molecule `COc1ccc(-c2csc3c2c(N)nc(=O)n3CC(N)=O)cc1`, the cytotoxicity at 10 µM is -42.2%.

`CC1CN(C(=O)c2ccnc(OCCN(C)C)c2)c2ccccc21` (stereo unspecified): the cytotoxicity at 10 µM was -0.343%.

Turning to `CN(C)C(=O)C1CCCN1CCCNC(=O)Cc1ccccc1F` (stereo unspecified), the cytotoxicity at 10 µM came to 0.646%.

Consider `CCN(CC)CCSc1ncnc2[nH]ncc12`, for which the cytotoxicity at 10 µM is -4.44%.

On to `O=S(=O)(c1ccc(Cl)cc1)N1CCc2nc(C3CCNCC3)ncc2C1`, for which the cytotoxicity at 10 µM was -17.3%.

`CSC1=Nc2c(cnn2-c2ccc(Cl)cc2)C2=NCCCN12`: the cytotoxicity at 10 µM turned out to be 7.41%.

Take `CCNC(=O)NC(=O)CNC(C)(C)c1ccc2c(c1)OCCO2`: the cytotoxicity at 10 µM was -19.7%.

Take `Cc1cc(S(C)(=O)=O)c(C)c(S(=O)(=O)NC2CCCC2)c1`: the cytotoxicity at 10 µM stood at 12.8%.

Regarding `O=C(Nc1ccccc1)N1C[C@@H]2OCCN(C(=O)c3ccco3)[C@@H]2C1`, the cytotoxicity at 10 µM is -150%.

In the case of `Cc1cccc(OCCC(=O)NCC2CN(C)CCO2)c1C` (stereo unspecified), the cytotoxicity at 10 µM is -6.3%.

For `CN(C)C(=O)N1C[C@@H](C(=O)NCc2ccco2)C[C@H]2OCC[C@H]21`, the cytotoxicity at 10 µM amounted to 2.57%.

In the case of `CN(c1ccc(C(N)=O)nn1)C1CCC1`, the cytotoxicity at 10 µM came to 9%.

For the molecule `CN1CCN(c2ccc(NCc3ccc([S+](C)[O-])cc3)cn2)CC1` (stereo unspecified), the cytotoxicity at 10 µM turned out to be 9.84%.

For the molecule `CC(C)N1CCOC(Cc2nn3c(Cc4ccccc4)nnc3s2)C1` (stereo unspecified), the cytotoxicity at 10 µM was -6.53%.

Consider `Cc1ccsc1C(=O)N1CCCC(c2[nH]ncc2S(C)(=O)=O)C1` (stereo unspecified), for which the cytotoxicity at 10 µM is -5.39%.

Turning to `Cc1nnc(SCC(=O)c2cc3c(cc2Cl)NC(=O)C3)o1`, the cytotoxicity at 10 µM was -5.28%.

Consider `CCN1CCCc2cc(CN3CCc4c(nc(C)[nH]c4=O)C3)ccc21`, for which the cytotoxicity at 10 µM was -1.02%.

As to `Cc1cnc(CN(C)C2CCN(CCCc3cnn(C)c3)C2)o1` (stereo unspecified), the cytotoxicity at 10 µM came to 2.61%.

For `CC(C)Cn1cc2nc(N3CCCC3)[nH]cc-2c1=O`, the cytotoxicity at 10 µM worked out at 9.6%.

Take `Cc1ccc(OCC(=O)NC2(C#N)CCSCC2)cc1C`: the cytotoxicity at 10 µM is 5.7%.

In the case of `O=C1CC2(CCSC2)C(=O)N1Cc1coc(-c2ccc(F)cc2)n1` (stereo unspecified), the cytotoxicity at 10 µM worked out at 6.88%.

Consider `Fc1ccc(N2CCC3(CC2)CC(OCc2cccnc2)CO3)cc1` (stereo unspecified), for which the cytotoxicity at 10 µM was determined as 9.81%.

For `CCn1cnnc1CCNc1nc(C)cc(C)c1C#N`, the cytotoxicity at 10 µM stood at 2.56%.

`CC(=O)N[C@@H]1CN(C(=O)c2cnc3ccccc3c2)C[C@H]1O`: the cytotoxicity at 10 µM is -12.1%.

As to `NC(=O)C1CCN(Cn2nc(-c3ccc(F)cc3)oc2=O)CC1`, the cytotoxicity at 10 µM is -19.6%.

In the case of `O=C(c1ccc(Cl)s1)N1CCC2(COc3ncccc3S(=O)(=O)N2)C1` (stereo unspecified), the cytotoxicity at 10 µM is 8.77%.

In the case of `COC[C@]1(O)CCN(Cc2cnc(N(C)C)nc2)CC1(C)C`, the cytotoxicity at 10 µM is -5.03%.

Turning to `O=C(c1cnccn1)N1C[C@@H]2[C@@H](C1)OCC(=O)N2CC1CCCC1`, the cytotoxicity at 10 µM worked out at 1.58%.

For `CS(=O)(=O)c1ccccc1C(=O)NCC1Cc2ccccc2O1` (stereo unspecified), the cytotoxicity at 10 µM was -9.6%.

Take `CCCc1nnc(N2CCC(N3CCN(CCO)CC3)CC2)o1`: the cytotoxicity at 10 µM is -4.95%.
